Compounds with a hit are over-represented: about 3% of the library has one in this group of screens.
Cneo AK release – causes C. neoformans cell lysis; 0.2% of 360,000 active; AID 651654; adenylate kinase release luminescence, 4 h; normalised: neutral wells 0, clomiphene wells 100; lysis activity, % at 15 µM;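 active = mean lysis activity across replicates of at least 80%, whatever share of replicates individually reach that level; inactive = mean lysis activity below 80%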
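Schedule: static 4 h at 37 °C with compound, 1 h detection; system: C. neoformans cells; benchmarks: Clomiphene as positive control; buffer or medium: fresh YPD medium; measure: luminescence rise reflecting yeast cell lysis; measured by: luminescent adenylate kinase detection reagent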
PGC1a acetyl inh – modulators of PGC1a acetylation; U2OS PGC1a acetylation, AlphaScreen anti-acetyl-lysine; with virally co-expressed GCN5 acetyltransferase; inhibition, % at 15.6 µM; 0.17% of 350,000 active;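 active = every replicate shows inhibition of at least 40%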
Statin myotox sup – protects C2C12 myotubes from simvastatin toxicity | ATP luminescence, 48 h; scaled: DMSO 0, geranylgeraniol control 100 | rescue of ATP level, % at 7.49 µM | 0.78% of 330,000 active | AID 602340;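 active = mean ATP rescue above about 67%, or every replicate alone reaching that limit, limit read from the data, passing the limit was not always enough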;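 note: myotubes were challenged with 10 µM simvastatin during compound exposure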
S100A4 inh HTS – S100A4-myosin IIA interaction inhibition; AID 652163; S100A4/TAMRA-MyoIIA peptide fluorescence polarization; inhibition, % at 10.7 µM; 0.14% of 360,000 active;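 active = mean inhibition of at least 70% across replicates, with every replicate also reaching that level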
Target sequence (P26447 whole entry, looked up): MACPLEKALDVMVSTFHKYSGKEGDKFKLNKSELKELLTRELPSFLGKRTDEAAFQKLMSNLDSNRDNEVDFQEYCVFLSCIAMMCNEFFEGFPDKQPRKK
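Material: S100A4 monomer (human). Medium: Calcium-containing HEPES buffer, pH 7.2. Probe or stimulus: labelled myosin peptide probe, 5 nM. Compound dosing: one concentration per compound. Timing: polarization read 5 min after assay mix addition, stable 5–60 min. Benchmarks: DMSO as neutral control, TFP as positive control.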
Ecoli rRNA inh – inhibits bacterial ribosomal RNA function over humanized ribosomes. E. coli WT GFP vs humanized-ribosome RFP mutants, fluorescence, 24 h; active compounds read low; DMSO median 0, no signal -100. GFP signal change (wild-type ribosome), % (concentration not given with the values). AID 720706. 1.6% of 350,000 active;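 active = significant combined selectivity score with lowered wild-type GFP, culture density cut under 30%, mutant RFP and density less affected; inactive = any of these conditions unmet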
SIRT5 block – inhibitors of human sirtuin-5 desuccinylase; inhibition, % at 15 µM; 1.1% of 330,000 active; Q9NXA8; Purified SirT5, succinyl-peptide AMC, trypsin-coupled fluorescence; in the data active = inhibition above about 15%
Target sequence (Q9NXA8 whole entry, looked up): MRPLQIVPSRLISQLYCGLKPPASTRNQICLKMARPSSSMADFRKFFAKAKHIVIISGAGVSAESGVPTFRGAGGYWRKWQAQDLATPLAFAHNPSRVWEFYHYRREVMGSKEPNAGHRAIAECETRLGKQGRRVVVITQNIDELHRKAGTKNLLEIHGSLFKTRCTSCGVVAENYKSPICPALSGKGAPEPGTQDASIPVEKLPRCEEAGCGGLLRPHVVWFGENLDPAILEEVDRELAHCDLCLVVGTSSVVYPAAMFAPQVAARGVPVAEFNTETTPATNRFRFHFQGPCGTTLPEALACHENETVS
A number is an active result; – = inactive; · = no result given.

SMILES	Cneo AK release	PGC1a acetyl inh	Statin myotox sup	S100A4 inh HTS	Ecoli rRNA inh	SIRT5 block
CCN1C(=O)[C@H]2[C@@H](c3ccc(C)cc3)N3C(=O)N(c4ccc(C)cc4)C(=O)[C@@]3(Cc3ccc(Cl)cc3)[C@H]2C1=O	–	–	–	–	-28	–
CCS(=O)(=O)c1ncc(Cl)c(C(=O)Nc2ccc(S(=O)(=O)N(C)c3ccccc3)cc2)n1	–	·	–	–	-36.3	–
C[C@H]1CN([C@@H](C)CO)C(=O)c2cc(NC(=O)CCN3CCOCC3)ccc2O[C@H]1CN(C)S(C)(=O)=O	–	–	–	–	–	–
Cc1ccccc1NC(=S)N(Cc1ccccn1)Cc1ccccc1Cl	·	–	·	–	-22.9	–
C[C@H](NC(=O)C[C@H]1C[C@@H]2c3cc(NC(=O)Cc4ccncc4)ccc3O[C@@H]2[C@H](CO)O1)c1ccccc1	–	–	–	–	–	–
COc1ccc(C(NC(=O)C2CCN(CCOc3ccc(Cl)cc3Cl)CC2)c2ccccc2C)cn1 (centres undefined)	–	·	–	–	-29	·
O=C(O)CN1C(=O)NC2(CCc3ccccc32)C1=O (centres undefined)	–	–	–	–	–	·
C=CCc1cc(OC)ccc1OCCN(C)Cc1ccccc1	·	·	·	–	-30	–
Cn1c(-c2sc3cc(C(F)(F)F)cnc3c2-c2ccccn2)n[nH]c1=S	–	–	·	–	–	–
CC(C)CC#Cc1cnc2c(c1)C(=O)N([C@H](C)CO)C[C@@H](C)[C@H](CN(C)S(C)(=O)=O)O2	–	·	–	95	–	–
COc1cc(/C=N/NC(=O)c2ccncc2)ccc1OC(=O)c1cccc(Br)c1	–	·	–	–	·	–
N#C[C@H]1[C@@H](c2ccccc2C2=CCCC2)[C@@H](CO)N1C(=O)c1cccc(F)c1	·	–	·	–	–	–
COC(=O)COc1ccc(S(=O)(=O)Nc2ccccc2SC)cc1	–	–	127.3	·	·	·
O=C(CCC1CCN(Cc2ccccc2O)CC1)NC1CC1	–	–	–	–	–	·
C[C@H](CO)N1C[C@H](C)[C@@H](CN(C)Cc2ccc(F)cc2)OCc2ccccc2-c2c(n(C)c3ccccc23)C1=O	·	·	·	·	–	·
COc1ccc(NC(=O)N(C)C[C@@H]2Oc3c(NC(=O)c4ccc(-c5nccs5)cc4)cccc3C(=O)N([C@@H](C)CO)C[C@H]2C)cc1	–	–	·	–	–	–
Clc1ccc(CN=C2Nc3ccccc3CS2)cc1	–	–	–	·	·	·
Cc1noc(C)c1S(=O)(=O)Nc1ccc2c(c1)CC(=O)N([C@@H](C)CO)C[C@H](C)[C@@H](CN(C)Cc1ccc(C(=O)Nc3ccccc3N)cc1)O2	·	–	·	–	–	–
Cc1cc(N)n(-c2ccc(Oc3ccccc3)c(S(=O)(=O)O)c2)n1	·	–	·	–	–	47
CCCOc1ccc(N2C(=O)CC(N(CCc3ccc(OC)cc3)C(=O)/C=C/C(=O)O)C2=O)cc1 (centres undefined)	·	–	·	–	–	42
COc1ccc(CN(C)C[C@H]2Oc3c(NC(=O)c4ccc(-c5nccs5)cc4)cccc3C(=O)N([C@@H](C)CO)C[C@@H]2C)cc1	–	–	–	–	–	23.7
Cc1cc(C)n(-c2cccc(Cl)c2)c(=O)c1C#N	–	–	118	·	·	·
C[C@@H]1CN([C@@H](C)CO)C(=O)c2cccc(NS(=O)(=O)c3cn(C)cn3)c2O[C@@H]1CN(C)CC1CC1	–	–	–	–	–	–
C[C@@H]1CN([C@H](C)CO)C(=O)c2cccc(NS(=O)(=O)c3ccc(F)cc3)c2O[C@H]1CN(C)Cc1ccncc1	–	–	–	–	–	–
CCOc1cccc(N2C(=O)CC(NCc3ccc(S(N)(=O)=O)cc3)C2=O)c1 (centres undefined)	–	–	78	·	·	·
COc1ccccc1N1CCN(/N=C\c2ccccc2)CC1	–	–	–	–	–	–
O=C(O)c1ccc(N/N=C/c2ccc(-c3ccccc3)cc2)cc1	·	·	·	–	–	–
COc1ccc(C(=O)Nc2ccc3c(c2)OC[C@H](C)NC[C@H](C)[C@@H](OC)CN(C)C3=O)cc1	·	–	·	–	–	–
CC(=O)Nc1cccc(/C(C)=N/Nc2ccc(S(=O)(=O)Nc3ccccc3C(=O)O)cc2[N+](=O)[O-])c1	–	–	–	–	–	21
CCOC(=O)N1CCN(S(=O)(=O)c2c(C)nc3sccn3c2=O)CC1	–	–	–	–	–	–

Compound activity as filed in PubChem.
